According to ChEMBL document CHEMBL1938297, “Synthesis, radiofluorination and pharmacological evaluation of a fluoromethyl spirocyclic PET tracer for central σ1 receptors and comparison with fluoroalkyl homologs” (Bioorg Med Chem, 2012):

How the values were obtained:
Femur [1] = assay: Biodistribution in CD1 mouse femur at 300 kBq, iv after 60 mins by gamma counting; type: ADME, organism-based; conditions: in vivo, 1 h
Method in brief: (§1)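 Female CD-1 mice received [18F]1 (300 kBq) i.v.; 3–6 animals per time point anesthetized at 5, 30, 60 or 120 min p.i., blood and urine collected, animals euthanized by cervical dislocation, organs dissected and weighed. Radioactivity counted in a calibrated gamma counter; % ID/g = tissue counts / initial dose counts / tissue weight; means with SD.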

Mus musculus [2] = assay: Biodistribution in CD1 mouse fat at 300 kBq, iv after 60 mins by gamma counting; type: ADME, organism-based, Adipose tissue; conditions: in vivo, 1 h; method in brief: as §1
Blood [3] = assay: Biodistribution in CD1 mouse blood at 300 kBq, iv after 120 mins by gamma counting; type: ADME, organism-based; conditions: in vivo, 2 h; method in brief: as §1
Lung [4] = assay: Biodistribution in CD1 mouse lung at 300 kBq, iv after 120 mins by gamma counting; type: ADME, organism-based; conditions: in vivo, 2 h
Method in brief: (§2)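 Female CD-1 mice received the 18F tracer iv at 300 kBq in 0.9% NaCl containing 5% ethanol; 3–6 animals per time point (5, 30, 60, 120 min p.i.). Animals anaesthetized, blood and urine collected, killed by cervical luxation, organs dissected and weighed, counted in calibrated gamma counter. %ID/g = tissue counts / initial dose counts / tissue weight; mean with SD.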

Urinary bladder [5] = assay: Biodistribution in CD1 mouse bladder at 300 kBq, iv after 120 mins by gamma counting; type: ADME, organism-based; conditions: in vivo, 2 h; method in brief: as §1
Spleen [6] = assay: Biodistribution in CD1 mouse spleen at 300 kBq, iv after 120 mins by gamma counting; type: ADME, organism-based; conditions: in vivo, 2 h; method in brief: as §2
Pancreas = assay: Biodistribution in CD1 mouse pancreas at 300 kBq, iv after 120 mins by gamma counting; type: ADME, organism-based; conditions: in vivo, 2 h; method in brief: as §2
Mus musculus [7] = assay: Biodistribution in CD1 mouse adrenals at 300 kBq, iv after 120 mins by gamma counting; type: ADME, organism-based, Adrenal gland; conditions: in vivo, 2 h; method in brief: as §1
Muscle tissue = assay: Biodistribution in CD1 mouse muscle at 300 kBq, iv after 120 mins by gamma counting; type: ADME, organism-based; conditions: in vivo, 2 h; method in brief: as §2
Femur [8] = assay: Biodistribution in CD1 mouse flushed femur at 300 kBq, iv after 120 mins by gamma counting; type: ADME, organism-based; conditions: in vivo, 2 h; method in brief: as §1
Mus musculus [9] = assay: Biodistribution in CD1 mouse fat at 300 kBq, iv after 120 mins by gamma counting; type: ADME, organism-based, Adipose tissue; conditions: in vivo, 2 h; method in brief: as §1
[10] = Chemical stability of the compound in phosphate-saline solution at pH 7.2 assessed as compound remaining after 2 hrs by radio-HPLC/TLC analysis; type: physicochemical; conditions: read-out: Stability
Method in brief: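 Radiotracer incubated 120 min at 40 °C in 0.9% NaCl (pH 7.2), phosphate-saline (0.1 M sodium phosphate, 0.15 M NaCl, pH 7.2) or 0.01 M TRIS–HCl (pH 7.4 at 21 °C). Aliquots were taken at set times and analysed by radio-TLC on silica and by gradient radio-HPLC on RP-18 (MeCN/20 mM ammonium acetate, 254 nm), giving % unchanged tracer; n = 2.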

[11] = Octanol-phosphate buffer partition coefficient, log D of the compound at pH 7.2 by shake-flask method; type: physicochemical
Method in brief: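 Shake-flask distribution of the radioligand between n-octanol and aqueous buffer at pH 7.2, either phosphate buffer or phosphate-saline; n = 3.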

[12] = Metabolic stability in CD1 mouse brain homogenates assessed as compound remaining at 191 MBq, iv after 30 mins by radio-HPLC/TLC analysis; type: ADME, organism-based; conditions: brain homogenate, read-out: Stability
Method in brief: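 Female CD-1 mice were injected with the radiotracer via the tail vein and killed at 30 or 60 min p.i. Whole brains (n = 2 per time) were homogenised in 50 mM TRIS–HCl pH 7.4 at 4 °C and extracted twice with ice-cold acetonitrile. Concentrated extracts were analysed by radio-HPLC and radio-TLC to give % parent versus radiometabolites.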

Mus musculus [13] = assay: Biodistribution in CD1 mouse dorsolateral periaqueductal gray in brain saggital section at 24 MBq, iv at 45 mins by autoradiography; type: ADME, organism-based; conditions: in vivo, 0.75 h
Method in brief: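 Female CD-1 mouse given [18F]1 (24 MBq) i.v. and sacrificed at 45 min. Brain hemispheres frozen in isopentane (−35 °C), cut into 12 µm sagittal cryosections, thaw-mounted, air-dried and exposed to 18F-sensitive storage phosphor screens. Anterior olfactory bulb served as nontarget region for target-to-nontarget ratios.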

Mus musculus [14] = assay: Biodistribution in CD1 mouse thalmic nuclei in brain saggital section at 24 MBq, iv at 45 mins by autoradiography; type: ADME, organism-based; conditions: in vivo, 0.75 h
Method in brief: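 Ex vivo autoradiography: female CD-1 mouse given 18F tracer iv (24 MBq), killed 45 min p.i.; brain hemispheres frozen in isopentane (−35 °C), 12 µm sagittal cryostat sections thaw-mounted, air-dried and exposed to 18F-sensitive phosphor screens. Regional uptake compared with anterior olfactory bulb as nontarget region (target-to-nontarget ratio).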

Cerebellum [15] = assay: Biodistribution in CD1 mouse cerebellum at 300 kBq, iv after 5 mins by gamma counting; type: ADME, organism-based; conditions: in vivo; method in brief: as §1
Kidney [16] = assay: Biodistribution in CD1 mouse kidney at 300 kBq, iv after 5 mins by gamma counting; type: ADME, organism-based; conditions: in vivo; method in brief: as §2
Urinary bladder [17] = assay: Biodistribution in CD1 mouse bladder at 300 kBq, iv after 5 mins by gamma counting; type: ADME, organism-based; conditions: in vivo; method in brief: as §1
Spleen [18] = assay: Biodistribution in CD1 mouse spleen at 300 kBq, iv after 5 mins by gamma counting; type: ADME, organism-based; conditions: in vivo; method in brief: as §2
Femur [19] = assay: Biodistribution in CD1 mouse flushed femur at 300 kBq, iv after 5 mins by gamma counting; type: ADME, organism-based; conditions: in vivo; method in brief: as §1
Cerebellum [20] = assay: Biodistribution in CD1 mouse cerebellum at 300 kBq, iv after 30 mins by gamma counting; type: ADME, organism-based; conditions: in vivo, 0.5 h; method in brief: as §1
Urinary bladder [21] = assay: Biodistribution in CD1 mouse bladder at 300 kBq, iv after 30 mins by gamma counting; type: ADME, organism-based; conditions: in vivo, 0.5 h; method in brief: as §1
Mus musculus [22] = assay: Biodistribution in CD1 mouse thymus at 300 kBq, iv after 30 mins by gamma counting; type: ADME, organism-based; conditions: in vivo, 0.5 h; method in brief: as §2
Mus musculus [23] = assay: Biodistribution in CD1 mouse gonads at 300 kBq, iv after 30 mins by gamma counting; type: ADME, organism-based, Gonad; conditions: in vivo, 0.5 h; method in brief: as §1
Femur [24] = assay: Biodistribution in CD1 mouse flushed femur at 300 kBq, iv after 30 mins by gamma counting; type: ADME, organism-based; conditions: in vivo, 0.5 h; method in brief: as §1
Blood [25] = assay: Biodistribution in CD1 mouse blood at 300 kBq, iv after 60 mins by gamma counting; type: ADME, organism-based; conditions: in vivo, 1 h; method in brief: as §1
Cerebellum [26] = assay: Biodistribution in CD1 mouse cerebellum at 300 kBq, iv after 60 mins by gamma counting; type: ADME, organism-based; conditions: in vivo, 1 h; method in brief: as §1
Lung [27] = assay: Biodistribution in CD1 mouse lung at 300 kBq, iv after 60 mins by gamma counting; type: ADME, organism-based; conditions: in vivo, 1 h; method in brief: as §2
Kidney [28] = assay: Biodistribution in CD1 mouse kidney at 300 kBq, iv after 60 mins by gamma counting; type: ADME, organism-based; conditions: in vivo, 1 h; method in brief: as §2
Urinary bladder [29] = assay: Biodistribution in CD1 mouse bladder at 300 kBq, iv after 60 mins by gamma counting; type: ADME, organism-based; conditions: in vivo, 1 h; method in brief: as §1
Spleen [30] = assay: Biodistribution in CD1 mouse spleen at 300 kBq, iv after 60 mins by gamma counting; type: ADME, organism-based; conditions: in vivo, 1 h; method in brief: as §2
Mus musculus [31] = assay: Biodistribution in CD1 mouse thymus at 300 kBq, iv after 60 mins by gamma counting; type: ADME, organism-based; conditions: in vivo, 1 h
Method in brief: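 Female CD-1 mice received 300 kBq of the radiotracer i.v.; 3–6 animals per time point were anaesthetised at 5, 30, 60 or 120 min p.i. Blood and urine were collected, animals were killed by cervical dislocation, and organs were dissected and weighed. Activity was counted in a calibrated gamma counter and expressed as % injected dose per g wet tissue, mean with SD.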

Mus musculus [32] = assay: Biodistribution in CD1 mouse adrenals at 300 kBq, iv after 60 mins by gamma counting; type: ADME, organism-based, Adrenal gland; conditions: in vivo, 1 h; method in brief: as §1

## [18F]CC1OC2(CCN(Cc3ccccc3)CC2)c2ccccc21 (centres undefined)
Femur [1]
  Drug uptake: 1.75 % ID/g
Mus musculus [2]
  Drug uptake: 2.02 % ID/g
Blood [3]
  Drug uptake: 0.15 % ID/g
Lung [4]
  Drug uptake: 6.82 % ID/g
Urinary bladder [5]
  Drug uptake: 5.58 % ID/g
Spleen [6]
  Drug uptake: 4.84 % ID/g
Pancreas
  Drug uptake: 11.99 % ID/g
Mus musculus [7]
  Drug uptake: 6.6 % ID/g
Muscle tissue
  Drug uptake: 1.16 % ID/g
Femur [8]
  Drug uptake: 1.29 % ID/g
Mus musculus [9]
  Drug uptake: 2.08 % ID/g
[10]
  remaining at 2 h: 96.5%
[11]
  logD: 2.45
[12]
  remaining at 0.5 h: 90%
Mus musculus [13]
  Drug uptake: Active
Mus musculus [14]
  Drug uptake: Active
Cerebellum [15]
  Drug uptake: 8.2 % ID/g
Kidney [16]
  Drug uptake: 14.93 % ID/g
Urinary bladder [17]
  Drug uptake: 1.51 % ID/g
Spleen [18]
  Drug uptake: 6.23 % ID/g
Femur [19]
  Drug uptake: 2.09 % ID/g
Cerebellum [20]
  Drug uptake: 6.27 % ID/g
Urinary bladder [21]
  Drug uptake: 3.86 % ID/g
Mus musculus [22]
  Drug uptake: 4.83 % ID/g
Mus musculus [23]
  Drug uptake: 4.75 % ID/g
Femur [24]
  Drug uptake: 1.42 % ID/g
Blood [25]
  Drug uptake: 0.16 % ID/g
Cerebellum [26]
  Drug uptake: 4.27 % ID/g
Lung [27]
  Drug uptake: 8.32 % ID/g
Kidney [28]
  Drug uptake: 6.03 % ID/g
Urinary bladder [29]
  Drug uptake: 1.42 % ID/g
Spleen [30]
  Drug uptake: 5.3 % ID/g
Mus musculus [31]
  Drug uptake: 2.5 % ID/g
Mus musculus [32]
  Drug uptake: 7.48 % ID/g
